The source made the active and inactive calls. No cut-off for these calls is given here.
Legend:
[1] = AUC (0 to infinity) in ICR mouse at 3 mg/kg, po administered via gavage measured after 0.25 to 24 hrs by UPLC/MS analysis; format: ADME, organism-based; set-up: dose 3 mg/kg, time infinity, route oral; conditions: in vivo
Procedure, shortened: (§1)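 Male ICR mice were dosed orally in 1% DMSO/0.5% HPMC vehicle. Plasma (and brain, where stated) concentrations gave Tmax, Cmax, T1/2, AUC0-t and AUC0-inf.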

MM1.S [2] = assay: Antiproliferative activity against human MM1S cells after 72 hrs by CCK8 or SRB assay; format: functional, cell-based
Procedure, shortened: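 IC50 against MM.1S cell proliferation was taken as the mean of three independent experiments, each run in triplicate, reported with SEM.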

Cytochrome P450 2D6 = Cytochrome P450 2D6 (Homo sapiens, UniProt P10635); assay: Time-dependent inhibition of CYP2D6 in human liver microsomes at 10 uM using dextromethorphan as substrate preincubated up to 30 mins followed by NADPH generating system addition and measured after 10 mins; format: ADME
Procedure, shortened: (§2)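 Human liver microsomes 0.2 mg/mL, 100 mM phosphate pH 7.4, 10 μM test compound, preincubated 0, 5, 10 and 30 min at 37 °C; then NADPH plus probe cocktail (5 μM midazolam, 50 μM testosterone, 5 μM dextromethorphan, 10 μM diclofenac, 50 μM phenacetin, 50 μM S-(+)-mephenytoin) added; 10 min reaction; kobs in units of 10^-4/min.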

Cytochrome P450 3A4 = Cytochrome P450 3A4 (Homo sapiens, UniProt P08684); assay: Time-dependent inhibition of CYP3A4 in human liver microsomes at 10 uM using midazolam or testosterone as substrate preincubated up to 30 mins followed by NADPH generating system addition and measured after 10 mins; format: ADME; procedure, shortened: as §2
CYP3A4 = CYP3A4 (Homo sapiens, UniProt P08684); assay: Reversible inhibition of CYP3A4 in human liver microsomes at 10 uM using midazolam or testosterone as substrate preincubated for 5 mins followed by NADPH addition and measured after 20 mins relative to control; format: ADME; conditions: probe midazolam or testosterone
Procedure, shortened: (§3)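 Human liver microsomes 0.2 mg/mL, 100 mM phosphate pH 7.4, 10 μM test compound, probe cocktail (10 μM midazolam, 100 μM testosterone, 10 μM dextromethorphan, 20 μM diclofenac, 100 μM phenacetin, 100 μM mephenytoin); organic solvent <1%; 5 min preincubation at 37 °C, started with NADPH-generating system, 20 min reaction; metabolite formation expressed relative to PBS control.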

[3] = biological target: Bromodomain-containing protein 2 (Homo sapiens) (UniProt P25440); assay: Inhibition of BRD2 bromodomain 2 (unknown origin)
Procedure, shortened: (§4)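 Bromodomain binding panel (32 bromodomains) screened at 1 μM; primary binding read-out reported as percent of control, lower values meaning stronger binding.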

Cytochrome P450 1A2 = biological target: T1, Cytochrome P450 1A2 (Homo sapiens, UniProt P05177); assay: Time-dependent inhibition of CYP1A2 in human liver microsomes at 10 uM using phenacetin as substrate preincubated up to 30 mins followed by NADPH generating system addition and measured after 10 mins; format: ADME; procedure, shortened: as §2
T1 sequence (P05177 whole entry): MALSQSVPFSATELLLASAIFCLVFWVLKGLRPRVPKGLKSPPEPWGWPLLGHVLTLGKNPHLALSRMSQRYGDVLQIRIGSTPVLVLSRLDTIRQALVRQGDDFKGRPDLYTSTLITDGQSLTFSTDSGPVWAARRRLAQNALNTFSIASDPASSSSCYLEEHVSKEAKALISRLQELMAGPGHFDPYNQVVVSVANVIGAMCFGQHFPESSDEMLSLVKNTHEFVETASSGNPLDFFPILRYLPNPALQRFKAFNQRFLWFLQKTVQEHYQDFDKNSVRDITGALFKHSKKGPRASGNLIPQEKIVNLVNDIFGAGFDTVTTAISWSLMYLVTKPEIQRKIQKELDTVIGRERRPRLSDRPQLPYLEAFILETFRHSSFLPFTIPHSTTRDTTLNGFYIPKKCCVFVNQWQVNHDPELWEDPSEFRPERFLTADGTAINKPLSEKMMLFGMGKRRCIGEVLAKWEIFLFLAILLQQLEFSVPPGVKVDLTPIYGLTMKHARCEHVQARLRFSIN

[4] = Intrinsic clearance in mouse liver microsomes at 1 uM preincubated for 5 mins followed by NADPH addition and measured after 5 to 30 mins by LC/MS/MS analysis; format: ADME, Microsome; conditions: read-out: CLH
Procedure, shortened: (§5)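 Liver microsomes (0.5 mg/mL) preincubated 5 min at 37 °C with 1 μM compound in 0.1 M phosphate buffer pH 7.4 containing 1 mM EDTA and 5 mM MgCl2; started with 1 mM NADPH; sampled at 0, 5, 10 and 30 min; quenched with cold acetonitrile; parent remaining quantified by LC/MS/MS.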

CYP2C19 = CYP2C19 (Homo sapiens, UniProt P33261); assay: Reversible inhibition of CYP2C19 in human liver microsomes at 10 uM using mephenytoin as substrate preincubated for 5 mins followed by NADPH generating system addition and measured after 20 mins relative to control; format: ADME; conditions: probe mephenytoin; procedure, shortened: as §3
[5] = Cmax in ICR mouse at 3 mg/kg, po administered via gavage measured after 0.25 to 24 hrs by UPLC/MS analysis; format: ADME, organism-based; set-up: dose 3 mg/kg, route oral; conditions: in vivo
Procedure, shortened: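 Male ICR mice dosed orally in 1% DMSO/0.5% HPMC vehicle; plasma or brain drug levels used to derive Tmax, Cmax, AUC0-t, AUC0-inf and T1/2.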

[6] = Solubility of the compound in water; format: physicochemical; conditions: buffer
MM1.S [7] = assay: Antitumor activity against human MM1S cells xenografted in SCID mouse assessed as tumor growth at 20 mg/kg, po administered daily relative to control; format: functional
[8] = Solubility of the compound at pH 2 to 7; format: physicochemical; conditions: buffer
[9] = biological target: Bromodomain-containing protein 2 (Homo sapiens) (UniProt P25440); assay: Inhibition of BRD2 bromodomain 1 (unknown origin)
Cytochrome P450 2C19 = Cytochrome P450 2C19 (Homo sapiens, UniProt P33261); assay: Time-dependent inhibition of CYP2C19 in human liver microsomes at 10 uM using mephenytoin as substrate preincubated up to 30 mins followed by NADPH generating system addition and measured after 10 mins; format: ADME; procedure, shortened: as §2
[10] = biological target: T2, Bromodomain-containing protein 4 (Homo sapiens, UniProt O60885); assay: Displacement of 5-FITC labelled (+)-JQ1 from His6-tagged human BRD4 bromodomain 1 expressed in Escherichia coli BL21(DE3) )-codon plus-RIL cells incubated for 4 hrs in dark condition by fluorescence anisotropy binding assay
[11] = AUC (0 to t) in ICR mouse at 3 mg/kg, po administered via gavage measured after 0.25 to 24 hrs by UPLC/MS analysis; format: ADME, organism-based; set-up: time upper 24 hr, time lower 0.25 hr, dose 3 mg/kg, route oral; conditions: in vivo; procedure, shortened: as §1
[12] = Half life in mouse liver microsomes at 1 uM preincubated for 5 mins followed by NADPH addition and measured after 5 to 30 mins by LC/MS/MS analysis; format: ADME, Microsome; conditions: mouse liver microsomes
[13] = biological target: T2, Bromodomain-containing protein 4; assay: Inhibition of BRD4 bromodomain 1 (unknown origin)
Procedure, shortened: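 BRD4 BD1 (His6-tagged, E. coli BL21(DE3)-expressed, Ni-NTA purified) at 10 nM with 5 nM FITC-labelled (+)-JQ1 tracer; 50 mM HEPES pH 7.4, 150 mM NaCl, 0.5 mM CHAPS, DMSO 2‰ final; graded inhibitor; 4 h dark equilibration at room temperature; fluorescence anisotropy read (ex 485/em 530 nm). IC50 from two independent experiments in duplicate, mean ± SEM.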

[14] = Half life in ICR mouse at 3 mg/kg, po administered via gavage measured after 0.25 to 24 hrs by UPLC/MS analysis; format: ADME, organism-based; conditions: in vivo
Procedure, shortened: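 Male ICR mice dosed orally; vehicle 1% DMSO/0.5% HPMC. Plasma pharmacokinetic parameters, including T1/2, were determined after the single oral dose.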

CYP2C9 = CYP2C9 (Homo sapiens, UniProt P11712); assay: Reversible inhibition of CYP2C9 in human liver microsomes at 10 uM using diclofenac as substrate preincubated for 5 mins followed by NADPH generating system addition and measured after 20 mins relative to control; format: ADME; conditions: probe diclofenac; procedure, shortened: as §3
[15] = Half life in human liver microsomes at 1 uM preincubated for 5 mins followed by NADPH addition and measured after 5 to 30 mins by LC/MS/MS analysis; format: ADME, Microsome
[16] = Tmax in ICR mouse at 3 mg/kg, po administered via gavage measured after 0.25 to 24 hrs by UPLC/MS analysis; format: ADME, organism-based; conditions: in vivo
Procedure, shortened: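 Male ICR mice dosed orally (3, 10 or 100 mg/kg, per line) in 1% DMSO/0.5% HPMC vehicle; plasma drug levels measured.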

[17] = biological target: Histone acetyltransferase p300 (Homo sapiens) (UniProt Q09472); assay: Inhibition of EP300 (unknown origin) at 1 uM; procedure, shortened: as §4
Cytochrome P450 2C9 = Cytochrome P450 2C9 (Homo sapiens, UniProt P11712); assay: Time-dependent inhibition of CYP2C9 in human liver microsomes at 10 uM using diclofenac as substrate preincubated up to 30 mins followed by NADPH generating system addition and measured after 10 mins; format: ADME; procedure, shortened: as §2
[18] = biological target: T2, Bromodomain-containing protein 4; assay: Inhibition of BRD4 bromodomain 2 (unknown origin)
[19] = Intrinsic clearance in human liver microsomes at 1 uM preincubated for 5 mins followed by NADPH addition and measured after 5 to 30 mins by LC/MS/MS analysis; format: ADME, Microsome; conditions: read-out: CLH; procedure, shortened: as §5
MV4-11 [20] = assay: Induction of apoptosis in human MV4-11 cells assessed as reduction in c-IAP2 level after 24 hrs by Western blot analysis; format: functional, cell-based
MV4-11 [21] = assay: Induction of apoptosis in human MV4-11 cells assessed as increase in cleaved caspase-9 level after 24 hrs by Western blot analysis; format: functional, cell-based
Procedure, shortened: (§6)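 MV4-11 cells exposed to test agent at the indicated doses for 24 h. Lysates immunoblotted for full-length and cleaved caspase-3, -7, -8 and -9, with GAPDH as the loading reference.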

MV4-11 [22] = assay: Antiproliferative activity against human MV4-11 cells after 72 hrs by CCK8 or SRB assay; format: functional, cell-based
MV4-11 [23] = assay: Antitumor activity against human MV4-11 cells xenografted in Balb/c nude mouse assessed as tumor growth inhibition at 50 mg/kg, po administered once daily and measured twice a week by caliper method relative to control; format: functional; conditions: MV4-11, po, read-out: TGI
Homo sapiens = organism: Homo sapiens; assay: Antiproliferative activity against human TY82 cells after 72 hrs by CCK8 or SRB assay; format: functional, cell-based
MV4-11 [24] = assay: Induction of apoptosis in human MV4-11 cells after 24 hrs by Annexin V staining based assay; format: functional, cell-based
MV4-11 [25] = assay: Induction of apoptosis in human MV4-11 cells assessed as reduction in XIAP level after 24 hrs by Western blot analysis; format: functional, cell-based
MV4-11 [26] = assay: Antitumor activity against human MV4-11 cells xenografted in Balb/c nude mouse assessed as tumor growth inhibition at 100 mg/kg, po administered once daily and measured twice a week by caliper method relative to control; format: functional; conditions: MV4-11, po, read-out: TGI
MV4-11 [27] = assay: Induction of apoptosis in human MV4-11 cells assessed as increase in cleaved caspase-8 level after 24 hrs by Western blot analysis; format: functional, cell-based; procedure, shortened: as §6
RKO = assay: Induction of cell cycle arrest in human RKO cells assessed as increase in accumulation at G1 phase at 100 nM after 24 hrs by propidium iodide staining based flow cytometric analysis; format: functional
MV4-11 [28] = assay: Induction of apoptosis in human MV4-11 cells assessed as reduction in c-IAP1 level after 24 hrs by Western blot analysis; format: functional, cell-based

Sequence of Bromodomain-containing protein 2 (Homo sapiens) (P25440 whole entry, looked up): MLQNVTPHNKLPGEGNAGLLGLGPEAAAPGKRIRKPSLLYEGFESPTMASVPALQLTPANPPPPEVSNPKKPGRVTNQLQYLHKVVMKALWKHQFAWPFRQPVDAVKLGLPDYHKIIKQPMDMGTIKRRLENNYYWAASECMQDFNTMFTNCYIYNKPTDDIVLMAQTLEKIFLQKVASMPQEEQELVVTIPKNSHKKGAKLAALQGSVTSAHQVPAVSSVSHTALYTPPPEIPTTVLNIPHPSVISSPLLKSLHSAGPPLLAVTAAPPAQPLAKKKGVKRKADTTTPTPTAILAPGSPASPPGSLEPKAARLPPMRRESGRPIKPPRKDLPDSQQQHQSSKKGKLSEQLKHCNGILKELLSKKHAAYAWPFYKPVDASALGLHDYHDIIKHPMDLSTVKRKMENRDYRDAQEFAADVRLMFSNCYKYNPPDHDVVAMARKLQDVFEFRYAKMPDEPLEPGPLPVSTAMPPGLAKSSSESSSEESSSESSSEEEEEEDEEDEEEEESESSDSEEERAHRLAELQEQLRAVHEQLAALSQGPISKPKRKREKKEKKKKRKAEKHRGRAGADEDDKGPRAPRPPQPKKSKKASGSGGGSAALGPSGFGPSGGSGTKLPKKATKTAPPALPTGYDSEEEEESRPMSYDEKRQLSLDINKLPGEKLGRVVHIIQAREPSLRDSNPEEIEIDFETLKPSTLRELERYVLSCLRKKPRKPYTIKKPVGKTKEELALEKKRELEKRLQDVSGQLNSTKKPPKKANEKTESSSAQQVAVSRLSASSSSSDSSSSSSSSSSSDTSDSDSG
Sequence of Histone acetyltransferase p300 (Homo sapiens) (Q09472 whole entry): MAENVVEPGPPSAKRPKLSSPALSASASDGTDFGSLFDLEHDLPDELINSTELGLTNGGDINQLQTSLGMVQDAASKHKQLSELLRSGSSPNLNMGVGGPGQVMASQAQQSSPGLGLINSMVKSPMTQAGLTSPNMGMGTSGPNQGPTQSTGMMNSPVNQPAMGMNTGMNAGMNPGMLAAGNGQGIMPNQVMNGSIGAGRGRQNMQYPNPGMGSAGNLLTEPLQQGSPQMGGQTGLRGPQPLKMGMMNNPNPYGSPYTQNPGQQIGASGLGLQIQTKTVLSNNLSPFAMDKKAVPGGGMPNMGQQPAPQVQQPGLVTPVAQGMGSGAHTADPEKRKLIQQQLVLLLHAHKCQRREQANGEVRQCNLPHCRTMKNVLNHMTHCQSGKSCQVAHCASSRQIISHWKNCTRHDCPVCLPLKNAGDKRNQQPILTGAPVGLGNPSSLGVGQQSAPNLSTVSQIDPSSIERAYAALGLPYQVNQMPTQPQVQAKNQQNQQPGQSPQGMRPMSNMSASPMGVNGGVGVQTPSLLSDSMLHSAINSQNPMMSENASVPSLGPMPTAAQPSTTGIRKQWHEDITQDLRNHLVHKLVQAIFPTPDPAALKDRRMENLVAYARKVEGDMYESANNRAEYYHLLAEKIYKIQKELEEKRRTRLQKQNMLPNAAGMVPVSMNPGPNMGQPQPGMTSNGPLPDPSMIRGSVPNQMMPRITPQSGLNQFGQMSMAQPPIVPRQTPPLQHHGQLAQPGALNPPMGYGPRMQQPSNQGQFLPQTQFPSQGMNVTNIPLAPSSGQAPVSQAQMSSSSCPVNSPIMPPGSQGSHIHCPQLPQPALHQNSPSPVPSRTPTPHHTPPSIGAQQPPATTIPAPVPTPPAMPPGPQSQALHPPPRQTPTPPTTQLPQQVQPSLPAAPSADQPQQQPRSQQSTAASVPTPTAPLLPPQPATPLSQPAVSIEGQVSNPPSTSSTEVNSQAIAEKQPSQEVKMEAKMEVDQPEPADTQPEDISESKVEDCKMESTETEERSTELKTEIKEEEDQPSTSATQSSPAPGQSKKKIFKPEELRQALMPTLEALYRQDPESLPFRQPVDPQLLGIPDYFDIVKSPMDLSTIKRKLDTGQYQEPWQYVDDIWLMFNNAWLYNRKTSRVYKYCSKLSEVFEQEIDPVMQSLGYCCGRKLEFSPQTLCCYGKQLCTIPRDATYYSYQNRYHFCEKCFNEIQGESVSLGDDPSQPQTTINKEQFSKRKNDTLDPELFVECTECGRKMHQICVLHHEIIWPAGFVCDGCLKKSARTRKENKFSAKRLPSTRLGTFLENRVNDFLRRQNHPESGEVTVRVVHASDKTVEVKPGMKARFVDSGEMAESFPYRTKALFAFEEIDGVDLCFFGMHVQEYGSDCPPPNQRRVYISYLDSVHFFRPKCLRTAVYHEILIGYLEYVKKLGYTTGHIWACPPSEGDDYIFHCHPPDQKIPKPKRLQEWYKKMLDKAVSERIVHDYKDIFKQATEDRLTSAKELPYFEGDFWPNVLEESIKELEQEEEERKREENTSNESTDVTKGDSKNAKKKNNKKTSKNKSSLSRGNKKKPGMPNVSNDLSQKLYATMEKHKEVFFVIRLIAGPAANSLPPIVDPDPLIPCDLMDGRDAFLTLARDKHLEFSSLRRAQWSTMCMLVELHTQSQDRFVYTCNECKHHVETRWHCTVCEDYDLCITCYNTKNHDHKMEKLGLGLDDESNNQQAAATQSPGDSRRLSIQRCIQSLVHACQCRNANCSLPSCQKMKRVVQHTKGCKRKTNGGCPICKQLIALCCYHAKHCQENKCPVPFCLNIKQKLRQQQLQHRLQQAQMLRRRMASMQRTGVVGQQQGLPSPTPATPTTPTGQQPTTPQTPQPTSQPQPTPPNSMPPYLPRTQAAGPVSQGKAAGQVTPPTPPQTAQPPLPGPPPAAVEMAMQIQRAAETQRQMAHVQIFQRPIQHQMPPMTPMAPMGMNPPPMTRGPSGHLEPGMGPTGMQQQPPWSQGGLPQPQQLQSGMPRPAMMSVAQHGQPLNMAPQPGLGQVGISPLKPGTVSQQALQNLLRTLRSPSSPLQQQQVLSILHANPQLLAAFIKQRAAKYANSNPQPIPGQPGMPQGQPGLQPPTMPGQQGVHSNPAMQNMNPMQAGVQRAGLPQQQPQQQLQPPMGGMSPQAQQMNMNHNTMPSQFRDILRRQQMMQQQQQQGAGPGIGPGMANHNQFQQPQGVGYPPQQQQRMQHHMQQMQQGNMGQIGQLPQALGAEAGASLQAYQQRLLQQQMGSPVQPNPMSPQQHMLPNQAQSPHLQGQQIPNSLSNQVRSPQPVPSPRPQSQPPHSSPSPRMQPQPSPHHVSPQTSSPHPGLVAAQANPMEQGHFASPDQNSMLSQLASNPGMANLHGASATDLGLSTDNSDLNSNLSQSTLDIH
Sequence of Cytochrome P450 2D6 (P10635 whole entry): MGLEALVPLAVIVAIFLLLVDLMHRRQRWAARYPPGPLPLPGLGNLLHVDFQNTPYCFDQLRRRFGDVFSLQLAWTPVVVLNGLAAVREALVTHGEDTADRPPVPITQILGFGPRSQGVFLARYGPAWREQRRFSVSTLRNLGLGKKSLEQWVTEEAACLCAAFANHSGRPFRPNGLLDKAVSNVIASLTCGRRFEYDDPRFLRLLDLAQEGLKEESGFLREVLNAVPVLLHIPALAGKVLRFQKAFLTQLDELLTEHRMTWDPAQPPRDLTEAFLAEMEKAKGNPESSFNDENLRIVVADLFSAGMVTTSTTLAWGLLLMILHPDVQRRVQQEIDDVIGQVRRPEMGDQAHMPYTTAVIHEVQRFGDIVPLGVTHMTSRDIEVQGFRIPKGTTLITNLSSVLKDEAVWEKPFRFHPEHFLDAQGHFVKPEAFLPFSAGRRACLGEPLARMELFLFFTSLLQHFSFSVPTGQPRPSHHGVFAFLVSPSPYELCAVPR
Sequence of Cytochrome P450 2C19 (P33261 whole entry): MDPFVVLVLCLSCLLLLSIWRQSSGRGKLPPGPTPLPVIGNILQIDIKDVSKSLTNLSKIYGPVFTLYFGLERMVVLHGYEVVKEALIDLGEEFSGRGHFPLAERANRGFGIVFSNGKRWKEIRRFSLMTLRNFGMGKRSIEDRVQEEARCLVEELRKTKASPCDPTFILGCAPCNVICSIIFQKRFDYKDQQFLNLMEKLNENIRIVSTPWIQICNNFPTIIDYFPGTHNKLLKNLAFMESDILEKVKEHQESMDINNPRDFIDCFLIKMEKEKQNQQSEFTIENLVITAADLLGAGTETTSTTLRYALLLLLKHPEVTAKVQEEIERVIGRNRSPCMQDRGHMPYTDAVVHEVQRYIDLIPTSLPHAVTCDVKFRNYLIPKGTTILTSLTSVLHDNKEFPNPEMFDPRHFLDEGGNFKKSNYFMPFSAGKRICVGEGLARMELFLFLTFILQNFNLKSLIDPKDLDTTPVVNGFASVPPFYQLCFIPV
Sequence of CYP2C19 (P33261 whole entry): as above

## Cc1ccc(-n2c(C)nnc2-c2ccc3c(c2)N(C2CC2)C(C)C(=O)N3C)cc1 (centres undefined)
[1]
  AUC(0-inf): 244 ng·h/mL
MM1.S [2]
  IC50: 3.3 nM
Cytochrome P450 2D6
  TDI: Not Active
Cytochrome P450 3A4
  TDI: Not Active
CYP3A4
  inhibition at 20 min, 10 µM: 3%
[3]
  inhibition: Active
Cytochrome P450 1A2
  TDI: Not Active
[4]
  microsomal CLint at 1 µM: 460 µL/min/mg
CYP2C19
  inhibition at 20 min, 10 µM: 41%
[5]
  Cmax: 265 ng/mL
[6]
  solubility: Insoluble
MM1.S [7]
  T/C: 67.4%
[8]
  solubility: Insoluble
[9]
  inhibition activity call (active/inactive): Active
Cytochrome P450 2C19
  TDI: Not Active
[10]
  IC50: 5.7 nM
[11]
  AUC(0-t): 243 ng·h/mL
[12]
  half-life at 1 µM: 3 min
[13]
  inhibition: Active
[14]
  half-life: 42 min
CYP2C9
  inhibition at 20 min, 10 µM: 10%
[15]
  half-life at 1 µM: 31.5 min
[16]
  Tmax: 18 min
[17]
  inhibition: inactive
Cytochrome P450 2C9
  TDI: Not Active
[18]
  inhibition: Active
[19]
  microsomal CLint at 1 µM: 44 µL/min/mg

## Cc1sc2c(c1C)C(c1ccc(Cl)cc1)=N[C@@H](CC(=O)Nc1ccc(O)cc1)c1nnc(C)n1-2 [BIRABRESIB]
MM1.S [2]
  IC50: 6.3 nM
MV4-11 [20]
  Activity: Dose-dependent effect
MV4-11 [21]
  Activity: Dose-dependent effect
MV4-11 [22]
  Activity: Active
MV4-11 [23]
  inhibition in vivo at 50 mg/kg: 71.5%
Homo sapiens
  Activity: Active
MV4-11 [24]
  Activity: Active
MV4-11 [25]
  Activity: Dose-dependent effect
MV4-11 [26]
  inhibition in vivo at 100 mg/kg: 87.5%
MV4-11 [27]
  Activity: Dose-dependent effect
RKO
  Activity: Active
MV4-11 [28]
  Activity: Dose-dependent effect
